Data taken from ChEMBL document CHEMBL4715682, “Potent trifluoromethoxy, trifluoromethylsulfonyl, trifluoromethylthio and pentafluorosulfanyl containing (1,3,4-oxadiazol-2-yl)benzamides against drug-resistant Gram-positive bacteria” (RSC Med Chem, 2020).
In brackets after ≈: the same amount, converted by molar mass. Activity calls are given as the source filed them. The calls are words filed in the database; no cut-off is given here.

Tests used:
[1] = system: Caco-2; assay: Cytotoxicity against human Caco2 cells assessed as reduction in cell viability at 128 ug/ml incubated for 2 hrs by MTS assay; type: cell-based; conditions: caco-2, 2 h, dose 128 µg/ml
[2] = system: Staphylococcus aureus; assay: Antibacterial activity against methicillin-sensitive Staphylococcus aureus ATCC 6538 assessed as inhibition of visible bacterial growth incubated for 18 to 20 hrs by CLSI method; type: functional; conditions: time 18-20 hrs
Method in brief: (§1)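 CLSI broth microdilution. Strains grown aerobically overnight on tryptic soy agar at 37 °C, adjusted to 0.5 McFarland and diluted in cation-adjusted Mueller–Hinton broth to about 5×10^5 CFU/mL. Compounds and control drugs serially diluted across the plate. Incubated aerobically at 37 °C for 18-20 h. MIC is the lowest concentration with no visible growth.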

[3] = system: Staphylococcus aureus; assay: Antibacterial activity against vancomycin-resistant Staphylococcus aureus 12 assessed as inhibition of visible bacterial growth incubated for 18 to 20 hrs by CLSI method; type: functional; conditions: time 18-20 hrs; method in brief: as §1
[4] = system: Staphylococcus aureus; assay: Antibacterial activity against methicillin-resistant Staphylococcus aureus NRS484 assessed as inhibition of visible bacterial growth incubated for 18 to 20 hrs by CLSI method; type: functional; conditions: time 18-20 hrs; method in brief: as §1
[5] = system: Listeria monocytogenes; assay: Antibacterial activity against Listeria monocytogenes ATCC 19111 assessed as inhibition of visible bacterial growth incubated for 18 to 20 hrs by CLSI method; type: functional; conditions: time 18-20 hrs
Method in brief: (§2)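 Broth microdilution per CLSI. Strains grown aerobically overnight on TSA at 37 °C, suspended to 0.5 McFarland, diluted in CAMHB to about 5×10^5 CFU/mL. Agents serially diluted across plate; aerobic incubation 37 °C for 18-20 h. MIC = lowest concentration completely preventing visible growth.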

[6] = system: Staphylococcus aureus; assay: Antibacterial activity against methicillin-resistant Staphylococcus aureus NRS382 assessed as inhibition of visible bacterial growth incubated for 18 to 20 hrs by CLSI method; type: functional; conditions: time 18-20 hrs; method in brief: as §1
[7] = system: Staphylococcus aureus; assay: Antibacterial activity against methicillin-resistant Staphylococcus aureus NRS385 assessed as inhibition of visible bacterial growth incubated for 18 to 20 hrs by CLSI method; type: functional; conditions: time 18-20 hrs; method in brief: as §1
[8] = system: Streptococcus pneumoniae; assay: Antibacterial activity against cephalosporin-resistant Streptococcus pneumoniae ATCC 51916 assessed as inhibition of visible bacterial growth incubated for 18 to 20 hrs by CLSI method; type: functional; conditions: time 18-20 hrs; method in brief: as §1
[9] = system: Staphylococcus aureus; assay: Antibacterial activity against methicillin-sensitive Staphylococcus aureus NRS 107 assessed as inhibition of visible bacterial growth incubated for 18 to 20 hrs by CLSI method; type: functional; conditions: time 18-20 hrs; method in brief: as §1
[10] = system: Staphylococcus aureus; assay: Antibacterial activity against methicillin-resistant Staphylococcus aureus NRS123 assessed as inhibition of visible bacterial growth incubated for 18 to 20 hrs by CLSI method; type: functional; conditions: time 18-20 hrs; method in brief: as §1
[11] = system: Staphylococcus aureus; assay: Antibacterial activity against methicillin-resistant Staphylococcus aureus NRS 119 assessed as inhibition of visible bacterial growth incubated for 18 to 20 hrs by CLSI method; type: functional; conditions: time 18-20 hrs; method in brief: as §1
[12] = system: Acinetobacter baumannii; assay: Antibacterial activity against Acinetobacter baumannii ATCC 19606 RW4 assessed as inhibition of visible bacterial growth at 16 ug/ml incubated for 18 to 20 hrs by CLSI method; type: functional, organism-based; conditions: ATCC 19606 = CIP 70.34 = JCM 6841 RW4, dose 16.0 µg/ml, time 18-20 hrs; method in brief: as §1
[13] = system: Staphylococcus aureus; assay: Synergistic antibacterial activity against methicillin-resistant Staphylococcus aureus ATCC 33592 assessed as fractional inhibitory concentration index in presence of methicillin by checkerboard assay; type: functional
[14] = system: Staphylococcus aureus; assay: Antibacterial activity against methicillin-resistant Staphylococcus aureus NRS387 assessed as inhibition of visible bacterial growth incubated for 18 to 20 hrs by CLSI method; type: functional; conditions: time 18-20 hrs; method in brief: as §1
[15] = system: Staphylococcus aureus; assay: Antibacterial activity against methicillin-resistant Staphylococcus aureus NRS483 assessed as inhibition of visible bacterial growth incubated for 18 to 20 hrs by CLSI method; type: functional; conditions: time 18-20 hrs; method in brief: as §1
[16] = system: Staphylococcus aureus; assay: Antibacterial activity against Staphylococcus aureus ATCC 25923 assessed as inhibition of visible bacterial growth incubated for 18 to 20 hrs by CLSI method; type: functional; conditions: time 18-20 hrs; method in brief: as §1
[17] = system: Streptococcus pneumoniae; assay: Antibacterial activity against […] Streptococcus pneumoniae ATCC 700677 assessed as inhibition of visible bacterial growth incubated for 18 to 20 hrs by CLSI method; type: functional; conditions: time 18-20 hrs; method in brief: as §1
[18] = system: Staphylococcus aureus; assay: Antibacterial activity against methicillin-resistant Staphylococcus aureus NRS383 assessed as inhibition of visible bacterial growth incubated for 18 to 20 hrs by CLSI method; type: functional; conditions: time 18-20 hrs; method in brief: as §1
[19] = system: Staphylococcus aureus; assay: Antibacterial activity against vancomycin-resistant Staphylococcus aureus 10 assessed as inhibition of visible bacterial growth incubated for 18 to 20 hrs by CLSI method; type: functional; conditions: time 18-20 hrs; method in brief: as §1
[20] = system: Staphylococcus aureus; assay: Synergistic antibacterial activity against methicillin-resistant Staphylococcus aureus ATCC 33592 assessed as fractional inhibitory concentration index in presence of linezolid by checkerboard assay; type: functional
[21] = system: Staphylococcus aureus; assay: Antibacterial activity against methicillin-resistant Staphylococcus aureus ATCC 33592 assessed as inhibition of visible bacterial growth incubated for 18 to 20 hrs by CLSI method; type: functional; conditions: time 18-20 hrs; method in brief: as §1
[22] = system: Staphylococcus aureus; assay: Antibacterial activity against methicillin-resistant Staphylococcus aureus NRS384 assessed as inhibition of visible bacterial growth incubated for 18 to 20 hrs by CLSI method; type: functional; conditions: time 18-20 hrs; method in brief: as §1
[23] = system: J774; assay: Cytotoxicity against mouse J774 cells assessed as reduction in cell viability at 32 ug/ml incubated for 24 hrs by MTS assay; type: cell-based; conditions: j774, 24 h, dose 32 µg/ml
[24] = Hemolytic activity in human RBC at 128 ug/ml incubated for 60 mins relative to control; type: ADME, cell-based, Erythrocyte; conditions: red blood cells (erythrocytes), dose 128 µg/ml, read-out: Activity
Method in brief: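 Single-donor human erythrocytes as a 5% v/v suspension in PBS. Compounds serially diluted in PBS, in triplicate, and incubated with RBCs at 37 °C for 60 min. PBS served as the negative control and Triton-X as the positive control. Samples spun at 4,000 rpm for 5 min and supernatant absorbance read at 540 nm. Percent hemolysis = 100×(sample−negative)/(positive−negative).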

[25] = system: Escherichia coli; assay: Antibacterial activity against Escherichia coli ATCC 25404 assessed as inhibition of visible bacterial growth at 16 ug/ml incubated for 18 to 20 hrs by CLSI method; type: functional, organism-based; conditions: B ATCC 25404, dose 16.0 µg/ml, time 18-20 hrs; method in brief: as §1
[26] = system: Enterococcus faecalis; assay: Antibacterial activity against vancomycin- resistant Enterococcus faecalis ATCC 700221 assessed as inhibition of visible bacterial growth incubated for 18 to 20 hrs by CLSI method; type: functional; conditions: time 18-20 hrs; method in brief: as §1
[27] = system: Staphylococcus aureus; assay: Antibacterial activity against methicillin-resistant Staphylococcus aureus NRS386 assessed as inhibition of visible bacterial growth incubated for 18 to 20 hrs by CLSI method; type: functional; conditions: time 18-20 hrs; method in brief: as §1
[28] = system: Staphylococcus epidermidis; assay: Antibacterial activity against Staphylococcus epidermidis NRS101 assessed as inhibition of visible bacterial growth incubated for 18 to 20 hrs by CLSI method; type: functional; conditions: time 18-20 hrs; method in brief: as §2
[29] = system: Enterococcus faecalis; assay: Antibacterial activity against vancomycin- resistant Enterococcus faecalis ATCC 51299 assessed as inhibition of visible bacterial growth incubated for 18 to 20 hrs by CLSI method; type: functional; conditions: time 18-20 hrs; method in brief: as §1
[30] = system: Pseudomonas aeruginosa; assay: Antibacterial activity against Pseudomonas aeruginosa ATCC 27853 assessed as inhibition of visible bacterial growth at 16 ug/ml incubated for 18 to 20 hrs by CLSI method; type: functional, organism-based; conditions: dose 16.0 µg/ml, time 18-20 hrs; method in brief: as §1
[31] = system: Staphylococcus aureus; assay: Bacteriostatic activity against methicillin-resistant Staphylococcus aureus ATCC 33592 assessed as reduction in bacterial growth incubated for 18 hrs by CLSI method; type: functional
[32] = system: Staphylococcus aureus; assay: Antibacterial activity against methicillin-resistant Staphylococcus aureus ATCC 33592 assessed as reduction in bacterial count at 3 x MIC incubated upto 24 hrs by time kill analysis; type: functional; conditions: time hrs <=24
Method in brief: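 Time-kill assay. […] Samples taken at 0, 2, 4, 8, 12 and 24 h, serially diluted in PBS and plated on tryptic soy agar. Viable CFU/mL counted after 18-20 h at 37 °C.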

[33] = system: Staphylococcus aureus; assay: Synergistic antibacterial activity against methicillin-resistant Staphylococcus aureus ATCC 33592 assessed as fractional inhibitory concentration index in presence of daptomycin by checkerboard assay; type: functional
[34] = system: Staphylococcus aureus; assay: Synergistic antibacterial activity against methicillin-resistant Staphylococcus aureus ATCC 33592 assessed as fractional inhibitory concentration index in presence of Vancomycin; type: functional
[35] = system: Caco-2; assay: Cytotoxicity against human Caco2 cells assessed as reduction in cell viability at 64 ug/ml incubated for 2 hrs by MTS assay; type: cell-based; conditions: caco-2, 2 h, dose 64 µg/ml
[36] = system: Staphylococcus aureus; assay: Bactericidal activity against methicillin-resistant Staphylococcus aureus ATCC 33592 assessed as reduction in bacterial growth incubated for 18 hrs by CLSI method; type: functional

| Compound | MIC [2] [mg/L] | MIC [3] [mg/L] | MIC [4] [mg/L] | MIC [5] [mg/L] | MIC [6] [mg/L] | MIC [7] [mg/L] | MIC [8] [mg/L] | MIC [9] [mg/L] | MIC [10] [mg/L] | MIC [11] [mg/L] | inhibition [12] | fractional inhibitory concentration index (FICI) [13] | MIC [14] [mg/L] | MIC [15] [mg/L] | MIC [16] [mg/L] | MIC [17] [mg/L] | MIC [18] [mg/L] | MIC [19] [mg/L] | fractional inhibitory concentration index (FICI) [20] | MIC [21] [mg/L] | other results |
| --- | --- | --- | --- | --- | --- | --- | --- | --- | --- | --- | --- | --- | --- | --- | --- | --- | --- | --- | --- | --- | --- |
| O=C(Nc1nnc(-c2cccs2)o1)c1ccc(OC(F)(F)F)cc1 | 1 (≈ 2.81 µM) | 1 (≈ 2.81 µM) | 0.5 (≈ 1.41 µM) | 2 (≈ 5.63 µM) | 1 (≈ 2.81 µM) | 2 (≈ 5.63 µM) | 2 (≈ 5.63 µM) | 1 (≈ 2.81 µM) | 1 (≈ 2.81 µM) | 1 (≈ 2.81 µM) | inactive | 0.63 | 2 (≈ 5.63 µM) | 1 (≈ 2.81 µM) | 1 (≈ 2.81 µM) | 1 (≈ 2.81 µM) | 2 (≈ 5.63 µM) | 1 (≈ 2.81 µM) | 1.25 | 1 (≈ 2.81 µM) | Activity [1]: Non-Toxic; MIC [22]: 0.5 mg/L (≈ 1.41 µM); Activity [23]: Non-Toxic; hemolysis at 1 h, 128 ug/ml [24]: 20%; inhibition [25]: inactive; MIC [26]: 4 mg/L (≈ 11.3 µM); MIC [27]: 1 mg/L (≈ 2.81 µM); MIC [28]: 0.5 mg/L (≈ 1.41 µM); MIC [29]: 8 mg/L (≈ 22.5 µM); inhibition [30]: inactive; MBC [31]: > 128 mg/L; Activity [32]: 0.69 log10CFU/ml; fractional inhibitory concentration index (FICI) [33]: 0.5; fractional inhibitory concentration index (FICI) [34]: 1.06 |
| O=C(Nc1nnc(-c2cccs2)o1)c1ccc(S(F)(F)(F)(F)F)cc1 | 0.5 (≈ 1.26 µM) | 0.125 (≈ 0.315 µM) | 0.5 (≈ 1.26 µM) | 0.125 (≈ 0.315 µM) | 0.5 (≈ 1.26 µM) | 0.5 (≈ 1.26 µM) | 0.25 (≈ 0.629 µM) | 0.125 (≈ 0.315 µM) | 0.25 (≈ 0.629 µM) | 0.06 (≈ 0.151 µM) | inactive | 0.5 | 0.25 (≈ 0.629 µM) | 0.25 (≈ 0.629 µM) | 0.25 (≈ 0.629 µM) | 0.125 (≈ 0.315 µM) | 1 (≈ 2.52 µM) | 0.25 (≈ 0.629 µM) | 1.5 | 0.5 (≈ 1.26 µM) | Activity [35]: Non-Toxic; MIC [22]: 0.5 mg/L (≈ 1.26 µM); Activity [23]: Non-Toxic; hemolysis at 1 h, 128 ug/ml [24]: 9%; inhibition [25]: inactive; MIC [26]: 2 mg/L (≈ 5.03 µM); MIC [27]: 0.125 mg/L (≈ 0.315 µM); MIC [28]: 0.06 mg/L (≈ 0.151 µM); MIC [29]: 2 mg/L (≈ 5.03 µM); inhibition [30]: inactive; MBC [36]: 1 mg/L (≈ 2.52 µM); Activity [32]: 3.96 log10CFU/ml; fractional inhibitory concentration index (FICI) [33]: 0.75; fractional inhibitory concentration index (FICI) [34]: 1 |
